The record followed here is ChEMBL document CHEMBL2202967, “Synthesis, characterization and biological evaluation of ureidofibrate-like derivatives endowed with peroxisome proliferator-activated receptor activity” (J Med Chem, 2012).

Active and inactive are the calls of the source. The rule behind the calls is not given here. A value given as a limit tells only on which side of the number the result lay.

Series [1] addresses T1, Peroxisome proliferator-activated receptor gamma (Homo sapiens, UniProt P37231).
T1 sequence (P37231 whole entry): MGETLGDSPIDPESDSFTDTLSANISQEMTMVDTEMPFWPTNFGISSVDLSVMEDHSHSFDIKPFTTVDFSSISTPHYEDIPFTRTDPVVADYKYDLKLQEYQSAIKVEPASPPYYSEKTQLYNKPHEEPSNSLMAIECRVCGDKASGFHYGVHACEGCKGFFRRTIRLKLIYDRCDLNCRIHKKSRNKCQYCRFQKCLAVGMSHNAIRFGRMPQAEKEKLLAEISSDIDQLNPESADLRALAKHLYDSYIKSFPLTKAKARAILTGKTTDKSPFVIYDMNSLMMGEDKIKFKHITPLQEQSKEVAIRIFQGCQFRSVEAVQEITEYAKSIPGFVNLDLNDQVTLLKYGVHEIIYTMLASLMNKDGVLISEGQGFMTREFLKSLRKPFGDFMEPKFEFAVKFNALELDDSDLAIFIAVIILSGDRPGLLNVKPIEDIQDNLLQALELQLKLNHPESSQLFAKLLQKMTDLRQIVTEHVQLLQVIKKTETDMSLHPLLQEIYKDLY
Kind of series: Agonist activity at human GAL4-fused PPARgamma ligand binding domain expressed in HepG2 cells after 20 hrs by luciferase reporter gene transactivation assay. In kind it is cell-based. Background: A reporter such as luciferase makes a cellular process visible.

In series [2] the test system is Mus musculus. Description: Reduction of body weight in high fat diet fed-induced obesity and insulin resistance C57Bl/6J mouse model at 10 mg/kg/day, po administered once daily for 2 weeks relative to control. The format is functional. The method, boiled down:
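Male C57Bl/6J mice, 6 weeks old, on high-fat diet for 16 weeks. Then dosed once daily for 2 weeks by oral gavage in 0.5% hypromellose; doses chosen in a preliminary dose-finding study. Body weight measured at end of treatment versus HFD controls, 6 mice per group.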

The test system of series [3] is Mus musculus. Kind of series: Reduction of visceral fat weight in high fat diet fed-induced obesity and insulin resistance C57Bl/6J mouse model at 10 mg/kg/day, po administered once daily for 2 weeks measured on day 12 by in vivo magnetic resonance imaging analysis. In kind it is functional, organism-based. In short, it runs like this: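 Mice fed a high-fat diet for 16 weeks were gavaged daily for 2 weeks in 0.5% hypromellose. Under 1% isoflurane they were scanned at 4.7 T with sixteen 1 mm axial T1-weighted slices from kidneys to bladder. Visceral fat was expressed as percentage of total image area, 3 mice per group.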

Series [4] has as its target T2, Peroxisome proliferator-activated receptor alpha (Homo sapiens, UniProt Q07869).
T2 sequence (Q07869 whole entry): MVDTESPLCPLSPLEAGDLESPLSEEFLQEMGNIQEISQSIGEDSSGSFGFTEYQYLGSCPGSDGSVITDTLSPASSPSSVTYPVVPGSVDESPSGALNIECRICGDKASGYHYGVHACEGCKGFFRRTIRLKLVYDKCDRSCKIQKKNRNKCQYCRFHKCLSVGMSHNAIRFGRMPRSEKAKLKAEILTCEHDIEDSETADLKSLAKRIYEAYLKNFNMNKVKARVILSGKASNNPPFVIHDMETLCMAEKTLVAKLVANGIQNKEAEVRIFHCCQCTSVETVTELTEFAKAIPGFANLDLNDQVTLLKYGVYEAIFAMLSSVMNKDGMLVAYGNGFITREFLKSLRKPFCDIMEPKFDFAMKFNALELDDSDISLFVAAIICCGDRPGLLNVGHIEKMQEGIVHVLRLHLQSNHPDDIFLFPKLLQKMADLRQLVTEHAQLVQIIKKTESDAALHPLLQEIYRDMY
Description: Agonist activity at human GAL4-fused PPARalpha ligand binding domain expressed in HepG2 cells after 20 hrs by luciferase reporter gene transactivation assay. The format is cell-based. In short, it runs like this:
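HepG2 cells in MEM with 10% heat-inactivated FBS, seeded at 10⁵ cells/well and transfected after 24 h by calcium phosphate. Plasmids: Gal4-PPARα LBD (30 ng), pGal5TKpGL3 luciferase reporter (100 ng) and pCMVβgal (250 ng). Ligands added 4 h post-transfection, for 20 h, in triplicate. Luciferase read in cell extracts, with β-galactosidase activity measured alongside; experiments repeated at least twice.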

The target of series [5] is T3, Peroxisome proliferator-activated receptor alpha (Homo sapiens) (UniProt Q07869).
T3 sequence (whole entry): T2 sequence (Q07869 whole entry)
Kind of series: Agonist activity at human GAL4-fused PPARalpha ligand binding domain expressed in HepG2 cells after 20 hrs by luciferase reporter gene transactivation assay relative to WY14643. In kind it is cell-based. In short, it runs like this:
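GAL4-human PPARα LBD chimera (30 ng) with Gal5-TK luciferase reporter (100 ng) and pCMVβgal (250 ng), calcium-phosphate transfected into HepG2 (MEM, 10% FBS) seeded 10⁵ cells/well. Ligands added 4 h post-transfection for 20 h, in triplicate. Luciferase read in cell extracts, normalised to β-galactosidase activity. Experiments repeated at least twice.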

In series [6] the target is T4, Peroxisome proliferator-activated receptor delta (Homo sapiens, UniProt Q03181).
T4 sequence (Q03181 whole entry): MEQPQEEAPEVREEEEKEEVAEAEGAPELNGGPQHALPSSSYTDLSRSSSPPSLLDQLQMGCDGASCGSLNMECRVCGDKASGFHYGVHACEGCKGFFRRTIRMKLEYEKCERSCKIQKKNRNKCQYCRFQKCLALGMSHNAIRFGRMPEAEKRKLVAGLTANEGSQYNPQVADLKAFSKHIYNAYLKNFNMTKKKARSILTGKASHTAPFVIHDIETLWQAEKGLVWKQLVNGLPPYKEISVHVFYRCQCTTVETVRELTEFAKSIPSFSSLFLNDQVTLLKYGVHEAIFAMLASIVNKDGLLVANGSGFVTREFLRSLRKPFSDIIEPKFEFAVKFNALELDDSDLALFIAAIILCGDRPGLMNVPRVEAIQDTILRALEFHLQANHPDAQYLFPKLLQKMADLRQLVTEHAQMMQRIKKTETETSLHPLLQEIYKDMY
Kind of series: Agonist activity at human GAL4-fused PPARdelta ligand binding domain expressed in COS-1 cells after 20 hrs by luciferase reporter gene transactivation assay. The format is cell-based.

For series [7], the target named is T1, Peroxisome proliferator-activated receptor gamma. Description: Binding affinity to PPARgamma ligand binding domain by isothermal titration calorimetry.
A short description of series [8]: Solubility of the compound in HEPES buffer. The format is physicochemical.
The target of series [9] is T5, Peroxisome proliferator-activated receptor gamma (Homo sapiens) (UniProt P37231).
T5 sequence (whole entry): T1 sequence (P37231 whole entry)
The conditions noted are these: BL21-DE3.

Series [10] concerns HT-29. Kind of series: Antitumor activity against human HT-29 cells assessed as inhibition of cell proliferation after 1 day by MTT assay. The conditions noted are these: HT-29, 24 h. The format is functional, cell-based. In short, it runs like this: (§1)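 MTT assay with 10,000 cells/well seeded on day 1. Ligands added on day 2 at 1, 5, 10, 50 and 100 μM, from 20 mM DMSO stocks, for 1 or 2 days. Six replicate wells per drug, untreated control column. IC50 is the concentration giving 0.5 fraction affected versus untreated controls, taken from dose–effect curves. Each experiment in triplicate.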

Series [11] concerns HCT-15. Description: Antitumor activity against human HCT15 cells assessed as inhibition of cell proliferation after 1 day by MTT assay. The conditions noted are these: HCT-15, 24 h. The format is functional, cell-based. The method, boiled down:
as §1

The test system of series [12] is LoVo. Kind of series: Antitumor activity against human LoVo cells assessed as inhibition of cell proliferation after 1 day by MTT assay. In kind it is functional, cell-based. The conditions noted are these: 24 h. The method, boiled down: as §1
The subject of series [13] is HT-29. Kind of series: Antitumor activity against human HT-29 cells assessed as inhibition of cell proliferation after 2 days by MTT assay. The conditions noted are these: HT-29, 48 h. The format is functional, cell-based. In short, it runs like this:
as §1
On the technique in general: Tetrazolium dyes change colour on reduction, which living cells bring about.

Series [14] deals with HCT-15. Kind of series: Antitumor activity against human HCT15 cells assessed as inhibition of cell proliferation after 2 days by MTT assay. The conditions noted are these: HCT-15, 48 h. In kind it is functional, cell-based. In short, it runs like this: as §1
In series [15] the test system is LoVo. Description: Antitumor activity against human LoVo cells assessed as inhibition of cell proliferation after 2 days by MTT assay. In kind it is functional, cell-based. The conditions noted are these: 48 h. The method, boiled down:
as §1

Series [16] concerns HT-29. Description: Induction of apoptosis in human HT-29 cells at IC50 by Annexin V-FITC/propidium iodide staining based flow cytometry. The format is functional, cell-based. The conditions noted are these: TDE = time-dependent effect. In general terms: A flow cytometer gives signals particle by particle.
The test system of series [17] is Mus musculus. Description: Induction of PPARalpha-mediated upregulation of Acadm mRNA expression in liver of high fat diet fed-induced obesity and insulin resistance C57Bl/6J mouse model at 100 mg/kg/day, po administered once daily for 2 weeks by real time qPCR analysis. The format is functional, organism-based. The method, boiled down: (§2)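 Livers came from mice fed a high-fat diet for 16 weeks, then gavaged once daily for 2 weeks in 0.5% hypromellose, and were snap-frozen at sacrifice. Total RNA was extracted with Trizol and cleaned up on RNeasy columns. 1 μg RNA was used for mRNA quantitation.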

Series [18] concerns Mus musculus. Description: Induction of PPARalpha-mediated upregulation of Acadl mRNA expression in liver of high fat diet fed-induced obesity and insulin resistance C57Bl/6J mouse model at 100 mg/kg/day, po administered once daily for 2 weeks by real time qPCR analysis. The format is functional, organism-based. In short, it runs like this: as §2
The test system of series [19] is Mus musculus. Description: Induction of PPARalpha-mediated upregulation of Acox1 mRNA expression in liver of high fat diet fed-induced obesity and insulin resistance C57Bl/6J mouse model at 100 mg/kg/day, po administered once daily for 2 weeks by real time qPCR analysis. In kind it is functional, organism-based. The method, boiled down: as §2
The test system of series [20] is Mus musculus. Kind of series: Increase in liver weight in high fat diet fed-induced obesity and insulin resistance C57Bl/6J mouse model at 100 mg/kg/day, po administered once daily for 2 weeks. The format is functional, organism-based.

With `Cc1cccc(Nc2cc(Cl)nc(SCC(=O)O)n2)c1C` [PIRINIXIC ACID], the concentration giving a half-maximal response (EC50) (as a rule, the concentration giving half of the maximal effect) in series [1] (hepg2) is “Not Active”.
On to `CN(CCOc1ccc(CC2SC(=O)NC2=O)cc1)c1ccccn1` (centres undefined) [ROSIGLITAZONE], for which the inhibition entry in the series on Mus musculus [2] and in the series on Mus musculus [3] was “inactive” in each case. Also, the concentration for a half-maximal effect (EC50) entry in series [4] (hepg2) is listed as “Not Active”. Also, in [5], the Emax result was “inactive”.
Take `CCCCCCCN(CCc1ccc(OCC(=O)O)cc1)c1nc2ccccc2o1`: the EC50 is 0.122 µM in series [4] (read-out: EC50), 0.8 µM in [1] (read-out: EC50) and 0.57 µM in series [6] (read-out: EC50). Besides, in series [5], the Emax was determined as 87%. For the same molecule, in series [7], the Kd (usually a measure of binding affinity in units of concentration) came to 7.7 µM.
For the molecule `CCCc1c(OCCCOc2ccc(OCC(=O)O)cc2)ccc(C(C)=O)c1O`, the EC50 entry in series [4] (hepg2) was “Not Active”; in series [1] (hepg2), “Not Active”; in [6] (read-out: EC50), 0.021 µM.
Turning to `CCCCCCCN(CCc1ccc(O[C@H](Cc2ccccc2)C(=O)O)cc1)c1nc2ccccc2o1.NC1CCCCC1`, the concentration giving a half-maximal response (EC50) is 1.72 µM in series [4] (read-out: EC50), 2.7 µM in [1] (read-out: EC50) and “Not Active” in series [6] (cos-1). The solubility result in series [8] is “Insoluble”.
Regarding `CCCCCCCN(CCc1ccc(O[C@@H](C)C(=O)O)cc1)c1nc2ccccc2o1`, the 50% effective concentration (EC50) is 0.62 µM in series [4] (read-out: EC50), 2.3 µM in series [1] (read-out: EC50) and 0.85 µM in series [6] (read-out: EC50). Moreover, the Emax in series [5] was 78%. In series [7], this molecule came in with an equilibrium dissociation constant (Kd) of 3.3 µM. The deltaT in series [9] came out at 2 °C.
On to `Cc1c(C)c2c(c(C)c1O)CCC(C)(COc1ccc(CC3SC(=O)NC3=O)cc1)O2` (centres undefined) [TROGLITAZONE], for which the concentration for half-maximal inhibition (IC50) – broadly, the point on the concentration scale where inhibition reaches its midpoint – is > 100 µM in the series with HT-29 [10]; > 100 µM in the series on HCT-15 [11]; > 100 µM in the series with LoVo [12]; 50 µM with HT-29 [13]; 50.9 µM in the series with HCT-15 [14]; 65 µM in the series on LoVo [15]. In addition, the Activity result in the series on HT-29 [16] was “tde”.
For `CC(C)OC(=O)C(C)(C)Oc1ccc(C(=O)c2ccc(Cl)cc2)cc1`, the outcome in the series on Mus musculus [17], in the series on Mus musculus [18], in the series with Mus musculus [19] and in the series on Mus musculus [20] was Active.
Take `CCCCCCCN(CCc1ccc(O[C@H](C)C(=O)O)cc1)c1nc2ccccc2o1`: the EC50 in series [4] (read-out: EC50) came out at 0.025 µM; in [1] (read-out: EC50) it was 0.15 µM; in [6] (read-out: EC50) it was 0.13 µM. The molecule further returned an Emax in series [5] of 93%. The same molecule showed a dissociation constant (Kd) in series [7] of 1.5 µM. Moreover, the deltaT in series [9] was determined as 2 °C.
On to `CCCCCCCN(CCc1ccc(O[C@@H](Cc2ccccc2)C(=O)O)cc1)c1nc2ccccc2o1.NC1CCCCC1`, for which the EC50 entry in [4] (hepg2) was “Not Active”; in series [1] (read-out: EC50), 1.7 µM; in series [6] (cos-1), “Not Active”. Besides, the solubility result in [8] is given as “Insoluble”.
